Reference: publication PMC8637866 (RSC Chemical Biology, 2021)
No end group written: not given here.

Assays:
PTHR1-6E = molecular target: T1, PTHR1-6E (Homo sapiens, UniProt Q03431, A83I/D81R/G76A/K80A/K82Q/P78E/R79L/S71Q/S73D/S75E/T74Q); experiment: cAMP response; assay type: cell-based
T1 sequence (Q03431 23-593 S71Q/S73D/T74Q/S75E/G76A/P78E/R79L/K80A/D81R/K82Q/A83I limits assumed): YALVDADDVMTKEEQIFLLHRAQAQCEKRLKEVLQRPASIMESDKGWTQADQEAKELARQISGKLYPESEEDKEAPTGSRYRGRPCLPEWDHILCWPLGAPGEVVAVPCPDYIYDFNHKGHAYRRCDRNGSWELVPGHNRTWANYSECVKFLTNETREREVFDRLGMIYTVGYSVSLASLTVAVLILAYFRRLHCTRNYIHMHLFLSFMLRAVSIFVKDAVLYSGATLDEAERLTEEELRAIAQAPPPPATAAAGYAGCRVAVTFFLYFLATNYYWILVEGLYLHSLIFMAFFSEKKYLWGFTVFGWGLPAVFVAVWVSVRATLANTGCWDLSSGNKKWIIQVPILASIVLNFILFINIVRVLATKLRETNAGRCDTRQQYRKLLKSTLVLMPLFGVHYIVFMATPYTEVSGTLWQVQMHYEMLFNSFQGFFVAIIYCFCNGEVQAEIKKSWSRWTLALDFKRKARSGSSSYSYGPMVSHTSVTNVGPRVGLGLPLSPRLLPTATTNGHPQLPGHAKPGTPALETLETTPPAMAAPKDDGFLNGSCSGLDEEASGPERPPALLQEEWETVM
How it was run: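 HEK293 cells stably expressing PTHR1 carrying the 6E tag plus a cAMP-responsive luciferase (Glosensor) were treated with graded concentrations of VHH–PTH1–11 conjugates. cAMP was read as luminescence. EC50 came from a sigmoidal dose–response fit with variable slope, using replicate wells per experiment and three independent experiments.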

PTHR1-6E-HEK cells = experiment: Flow cytometry binding of VHH–biotin–PTH conjugates to PTHR1-6E-HEK cells; design: species or system human
How it was run: (§1)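 Adherent cells were detached with trypsin, washed, resuspended in PBS, and stained for 1 h on ice with graded concentrations of biotin-labelled VHH–PTH1–11 conjugates. Cells were washed, stained with streptavidin–PE, and analysed by flow cytometry. Line 1 used PTHR1-6E-HEK cells (HEK293 expressing PTHR1 with the 6E tag in the extracellular domain); line 2 used parental HEK293 cells. Median fluorescence intensity was fitted to sigmoidal curves, with maximal staining expressed relative to the MHC-I conjugate; three independent experiments.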

neg-HEK cells = experiment: Flow cytometry binding of VHH–biotin–PTH conjugates to neg-HEK cells; conditions: for EC50: read-out: Binding EC50, Neg-HEK, 1 h on ice, streptavidin–PE, flow cytometry (MFI), mean of three independent experiments
How it was run: as §1

human PTHR1 = experiment: cAMP stimulation by PTH1–34 CLAMPs on receptor cells; assay type: cell-based; conditions: HEK293 cells (receptor cells) that express human PTHR1; Fig. 5 (legend: PTHR1-6E-HEK)

Compound | cAMP stimulation compared with PTH1–34 (in words) (human PTHR1) | EC50 (neg-HEK cells) [nM] | also measured
CC[C@H](C)[C@H](NC(=O)[C@H](CCC(=O)O)NC(=O)[C@H](CO)NC(=O)[C@@H](NC(=O)[C@@H](N)CO)C(C)C)C(=O)N[C@@H](CCC(N)=O)C(=O)N[C@@H](CC(C)C)C(=O)N[C@@H](CCSC)C(=O)N[C@@H](Cc1c[nH]cn1)C(=O)N[C@@H](CC(N)=O)C(=O)N[C@@H](CC(C)C)C(=O)NCC(=O)N[C@@H](CCCCN)C(=O)N[C@@H](Cc1c[nH]cn1)C(=O)N[C@@H](CC(C)C)C(=O)N[C@@H](CC(N)=O)C(=O)N[C@@H](CO)C(=O)N[C@@H](CCSC)C(=O)N[C@@H](CCC(=O)O)C(=O)N[C@@H](CCCNC(=N)N)C(=O)N[C@H](C(=O)N[C@@H](CCC(=O)O)C(=O)N[C@@H](Cc1c[nH]c2ccccc12)C(=O)N[C@@H](CC(C)C)C(=O)N[C@@H](CCCNC(=N)N)C(=O)N[C@@H](CCCCN)C(=O)N[C@@H](CCCCN)C(=O)N[C@@H](CC(C)C)C(=O)N[C@@H](CCC(N)=O)C(=O)N[C@@H](CC(=O)O)C(=O)N[C@H](C(=O)N[C@@H](Cc1c[nH]cn1)C(=O)N[C@@H](CC(N)=O)C(=O)N[C@@H](Cc1ccccc1)C(=O)N[C@@H](CS)C(N)=O)C(C)C)C(C)C [PTH1–34, reference compound] |  |  | EC50 (PTHR1-6E): 0.18 nM
VHH6E–PTH1–11: conjugate of VHH6E (binds UBC6E epitope tag), biotin and PTH1–11 (SVSEIQLMHNL; also: conjugated to VHH6E nanobody and biotin; UniProt P01270 32-42, looked up, fragment) |  |  | staining signal compared with VHHMHC-I (in words) (PTHR1-6E-HEK cells): stronger signal than staining with VHHMHC-I; maximal staining (in words) (neg-HEK cells; HEK-neg cells): a The maximal staining for VHH6E–PTH1–11 on HEK-neg cells was very weak, so binding EC50 values were not determined (ND).
VHHGFP–PTH1–34: CLAMP of PTH1–34 conjugated to VHH that targets GFP (SVSEIQLMHNLGKHLNSMERVEWLRKKLQDVHNF; also: conjugated to anti-GFP VHH (with biotin); UniProt P01270 32-65, looked up, fragment) | performed similarly to PTH1–34 itself |  | 
VHHMHC-II–PTH1–34: CLAMP of PTH1–34 conjugated to VHH that targets murine MHC-II (SVSEIQLMHNLGKHLNSMERVEWLRKKLQDVHNF; Parathyroid hormone conjugated to anti-MHC-II VHH; UniProt P01270 32-65, looked up, fragment) | performed similarly to PTH1–34 itself |  | 
VHHMHC-I–PTH1–11: conjugate of VHHMHC-I (targets human β2-microglobulin, previously Nb30), biotin and PTH1–11 (SVSEIQLMHNL; also: conjugated to anti-β2-microglobulin VHH and biotin; UniProt P01270 32-42, looked up, fragment) |  | 4.3 | stimulation of cAMP responses (in words) (PTHR1-6E; PTHR1-6E-HEK cells, Fig. 2e and Table 1): essentially inactive in stimulating cAMP responses
VHHa5b1–PTH1–11: conjugate of VHHα5β1 (targets integrin α5β1), biotin and PTH1–11 (SVSEIQLMHNL; also: conjugated to anti-integrin α5β1 VHH and biotin; UniProt P01270 32-42, looked up, fragment) |  | 3 | 
